{"source": "ChEMBL document CHEMBL4354843", "about": "“Structure-Based Design of a Potent and Selective Covalent Inhibitor for SRC Kinase That Targets a P-Loop Cysteine” (J Med Chem, 2020)", "key": {"[1]": {"molecular_target": "Protein kinase C delta type (Homo sapiens) (UniProt Q05655)", "assay": "Binding affinity to wild-type human partial length PRKCD (Q328 to D676 residues) expressed in bacterial expression system assessed as residual binding level at 1 uM by Kinomescan method relative to control"}, "[2]": {"molecular_target": "Angiopoietin-1 receptor (Homo sapiens) (UniProt Q02763)", "assay": "Binding affinity to wild-type human partial length TIE2 (N804 to T1112 residues) expressed in bacterial expression system assessed as residual binding level at 1 uM by Kinomescan method relative to control"}, "[3]": {"molecular_target": "Mitogen-activated protein kinase kinase kinase 6 (Homo sapiens) (UniProt O95382)", "assay": "Binding affinity to wild-type human partial length ASK2 (M278 to R972 residues) expressed in mammalian expression system assessed as residual binding level at 1 uM by Kinomescan method relative to control", "summary_of_the_method": "(§1)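 KinomeScan, an active site-directed competition binding panel of 468 kinases. The test compound was at 1 μM. The readout is remaining kinase binding as a percentage of the DMSO control. Scores above 35% were treated as weak binding and not listed.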"}, "[4]": {"molecular_target": "Cyclin-dependent kinase 5 (Homo sapiens) (UniProt Q00535)", "assay": "Binding affinity to wild-type human full length CDK5 (M1 to P292 residues) expressed in bacterial expression system assessed as residual binding level at 1 uM by Kinomescan method relative to control", "summary_of_the_method": "(§2)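 Active-site-directed KinomeScan competition binding panel covering 468 kinases, compound tested at 1 μM. Each readout is the kinase signal remaining with compound, expressed as a percentage of the DMSO control. […]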"}, "[5]": {"molecular_target": "Serine/threonine-protein kinase PAK 1 (Homo sapiens) (UniProt Q13153)", "assay": "Binding affinity to wild-type human partial length PAK1 (S149 to H545 residues) expressed in bacterial expression system assessed as residual binding level at 1 uM by Kinomescan method relative to control"}, "[6]": {"molecular_target": "Inhibitor of nuclear factor kappa-B kinase subunit epsilon (Homo sapiens) (UniProt Q14164)", "assay": "Binding affinity to wild-type human full length IKK-epsilon (M1 to V716 residues) expressed in mammalian expression system assessed as residual binding level at 1 uM by Kinomescan method relative to control", "summary_of_the_method": "as §2"}, "[7]": {"molecular_target": "Phosphorylase b kinase gamma catalytic chain, skeletal muscle/heart isoform (Homo sapiens) (UniProt Q16816)", "assay": "Binding affinity to wild-type human full length PHKG1 (M1 to Y387 residues) expressed in bacterial expression system assessed as residual binding level at 1 uM by Kinomescan method relative to control", "summary_of_the_method": "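Active-site-directed competition binding panel (KinomeScan) covering 468 kinases. Test agent was screened at 1 μM. The read-out is the remaining kinase signal expressed relative to a DMSO control. Scores above 35%, taken as weak binding, were not reported.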"}, "[8]": {"molecular_target": "Serine/threonine-protein kinase 32C (Homo sapiens) (UniProt Q86UX6)", "assay": "Binding affinity to wild-type human partial length YANK3 (M68 to G486 residues) expressed in bacterial expression system assessed as residual binding level at 1 uM by Kinomescan method relative to control"}, "[9]": {"molecular_target": "RAC-gamma serine/threonine-protein kinase (Homo sapiens) (UniProt Q9Y243)", "assay": "Binding affinity to wild-type human partial length AKT3 expressed in bacterial expression system assessed as residual binding level at 1 uM by Kinomescan method relative to control"}, "[10]": {"molecular_target": "1-phosphatidylinositol 3-phosphate 5-kinase (Homo sapiens) (UniProt Q9Y2I7)", "assay": "Binding affinity to wild-type human partial length PIKFYVE (F1512 to C2098 residues) expressed in mammalian expression system assessed as residual binding level at 1 uM by Kinomescan method relative to control"}, "[11]": {"molecular_target": "Serine/threonine-protein kinase Sgk2 (Homo sapiens) (UniProt Q9HBY8)", "assay": "Binding affinity to wild-type human partial length SGK2 (L54 to C427 residues) expressed in mammalian expression system assessed as residual binding level at 1 uM by Kinomescan method relative to control"}, "[12]": {"molecular_target": "Serine/threonine-protein kinase Nek9 (Homo sapiens) (UniProt Q8TD19)", "assay": "Binding affinity to wild-type human partial length NEK9 (P32 to R328 residues) expressed in bacterial expression system assessed as residual binding level at 1 uM by Kinomescan method relative to control"}, "[13]": {"molecular_target": "Serine/threonine-protein kinase SIK1 (Homo sapiens) (UniProt P57059)", "assay": "Binding affinity to wild-type human partial length SIK (M1 to Y304 residues) expressed in bacterial expression system assessed as residual binding level at 1 uM by Kinomescan method relative to control", "summary_of_the_method": "(§3)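 Active site-directed competition binding panel (KinomeScan, 468 kinases). Test compound at 1 μM. Read-out is kinase binding remaining versus DMSO control, expressed as percent of control. Scores above 35% are treated as weak binding.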"}, "[14]": {"molecular_target": "Casein kinase II subunit alpha' (Homo sapiens) (UniProt P19784)", "assay": "Binding affinity to wild-type human full length CSNK2A2 (M1 to R350 residues) expressed in mammalian expression system assessed as residual binding level at 1 uM by Kinomescan method relative to control", "summary_of_the_method": "as §2"}, "[15]": {"molecular_target": "Insulin receptor (Homo sapiens) (UniProt P06213)", "assay": "Binding affinity to wild-type human partial length INSR (P997 to E1318 residues) expressed in mammalian expression system assessed as residual binding level at 1 uM by Kinomescan method relative to control"}, "[16]": {"molecular_target": "Vascular endothelial growth factor receptor 2 (Homo sapiens) (UniProt P35968)", "assay": "Binding affinity to wild-type human partial length VEGFR2 (R787 to P1253 residues) expressed in mammalian expression system assessed as residual binding level at 1 uM by Kinomescan method relative to control", "summary_of_the_method": "as §3"}, "[17]": {"molecular_target": "Serine/threonine-protein kinase 4 (Homo sapiens) (UniProt Q13043)", "assay": "Binding affinity to wild-type human full length MST1 (M1 to F487 residues) expressed in bacterial expression system assessed as residual binding level at 1 uM by Kinomescan method relative to control", "summary_of_the_method": "as §1"}, "[18]": {"molecular_target": "Cyclin-dependent kinase 2 homolog (Plasmodium falciparum (isolate 3D7)) (UniProt P61075)", "assay": "Binding affinity to wild-type Plasmodium falciparum full length PK5 (M1 to N288 residues) expressed in mammalian expression system assessed as residual binding level at 1 uM by Kinomescan method relative to control", "summary_of_the_method": "as §2"}, "[19]": {"system": "Mast/stem cell growth factor receptor Kit (Homo sapiens), P10721 [L576P]", "assay": "Binding affinity to human partial length KIT L576P mutant (Y545 to D952 residues) expressed in bacterial expression system assessed as residual binding level at 1 uM by Kinomescan method relative to control", "summary_of_the_method": "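KinomeScan active site-directed competition binding panel (468 kinases), compound tested at 1 μM. Result expressed as remaining kinase signal versus DMSO control (percent of control).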"}, "[20]": {"system": "Tyrosine-protein kinase ABL1 (Homo sapiens), P00519 [Q252H]", "assay": "Binding affinity to human phosphorylated ABL1 Q252H mutant expressed in mammalian expression system assessed as residual binding level at 1 uM by Kinomescan method relative to control", "summary_of_the_method": "as §2"}, "[21]": {"molecular_target": "Serine/threonine-protein kinase Nek10 (Homo sapiens) (UniProt Q6ZWH5)", "assay": "Binding affinity to wild-type human partial length NEK10 (L488 to R809 residues) expressed in mammalian expression system assessed as residual binding level at 1 uM by Kinomescan method relative to control"}}, "data": [{"smiles": "C=CC(=O)Nc1ccccc1Nc1nc(Nc2ccc(N3CCN(C)CC3)cc2)ncc1C(=O)Nc1c(C)cccc1Cl", "values": [{"measurement": "Activity", "setting": "[1]", "value": 100, "unit": "%"}, {"measurement": "Activity", "setting": "[2]", "value": 100, "unit": "%"}, {"measurement": "Activity", "setting": "[3]", "value": 64, "unit": "%"}, {"measurement": "Activity", "setting": "[4]", "value": 100, "unit": "%"}, {"measurement": "Activity", "setting": "[5]", "value": 100, "unit": "%"}, {"measurement": "Activity", "setting": "[6]", "value": 100, "unit": "%"}, {"measurement": "Activity", "setting": "[7]", "value": 100, "unit": "%"}, {"measurement": "Activity", "setting": "[8]", "value": 100, "unit": "%"}, {"measurement": "Activity", "setting": "[9]", "value": 100, "unit": "%"}, {"measurement": "Activity", "setting": "[10]", "value": 100, "unit": "%"}, {"measurement": "Activity", "setting": "[11]", "value": 100, "unit": "%"}, {"measurement": "Activity", "setting": "[12]", "value": 100, "unit": "%"}, {"measurement": "Activity", "setting": "[13]", "value": 1, "unit": "%"}, {"measurement": "Activity", "setting": "[14]", "value": 100, "unit": "%"}, {"measurement": "Activity", "setting": "[15]", "value": 100, "unit": "%"}, {"measurement": "Activity", "setting": "[16]", "value": 94, "unit": "%"}, {"measurement": "Activity", "setting": "[17]", "value": 93, "unit": "%"}, {"measurement": "Activity", "setting": "[18]", "value": 100, "unit": "%"}, {"measurement": "Activity", "setting": "[19]", "value": 65, "unit": "%"}, {"measurement": "Activity", "setting": "[20]", "value": 0.7, "unit": "%"}, {"measurement": "Activity", "setting": "[21]", "value": 100, "unit": "%"}]}]}
